Experimental findings from ChEMBL document CHEMBL1124476, “1-(2-aminoethyl)-6-aryl-4H- [1,2,4]triazolo[4,3-a][1,4]benzodiazepines with diuretic and natriuretic activity” (J Med Chem, 1989) are described below.

Data set [1] can be described thus: Diuretic activity at 40 mg/kg (screening dose-105.3 umol/kg) in […] in a one stage experiment; T/C = urine vol of treated rats / urine vol of control rats. In kind it is functional. The procedure, abridged: (§1)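 40 mg/kg given by gavage in 25 mL/kg 0.9% saline with 0.5% (carboxymethyl)cellulose. Four rats per agent, two per metabolism cage; 20 controls; 5 h urine. T/C = treated/control urine volume. Stage-1 T/C of 1.66 or more leads to stage 2; product T/C1·T/C2 of 3.34 or more counts as active.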

The nature of data set [2]: Diuretic activity at 40 mg/kg (screening dose-103.9 umol/kg) in […] in a one stage experiment; T/C = urine vol of treated rats / urine vol of control rats. In kind it is functional. The procedure, abridged:
as §1

The nature of data set [3]: Diuretic activity at 40 mg/kg (screening dose-77.5 umol/kg) in […] in a one stage experiment; T/C = urine vol of treated rats / urine vol of control rats. The class given is functional. The procedure, abridged:
as §1

For data set [4], the species on record is Rattus norvegicus. Put plainly: […]. In kind it is ADME, organism-based, Urine. Also noted: dose 3 mg/kg, route oral. The conditions noted are these: in vivo, po, 3 mg/kg. The procedure, abridged:
(§2)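 Male Sprague-Dawley rats, about 160 g, fasted 24 h and water withheld 1 1/2 h beforehand; food and water withheld during the test. Dosing by gavage with 25 mL/kg 0.9% saline containing 0.5% (carboxymethyl)cellulose, agent dissolved or suspended. Three cages of two rats each per dose, held in metabolism cages. Urine collected over 5 h. Volume given in mL, Na+ in mequiv. Significance versus control at P < 0.05.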

Data set [5] has as its system Rattus norvegicus. The data set can be described thus: Mean excretion of chloride in conscious rats at a dose of 1.0 mg/kg given orally. Also noted: dose 1 mg/kg, route oral. In kind it is ADME, organism-based. The conditions noted are these: in vivo, po. The procedure, abridged:
(§3)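 Secondary dose-response in male Sprague-Dawley rats (~160 g), fasted and hydrated as in the primary screen. Oral gavage at 0.3-100 mg/kg in 25 mL/kg saline/0.5% CMC, three cages of two rats per dose. Urine collected 5 h; Na, K, Cl, HCO3 measured. Values are mean excretion (mequiv), compared with controls at P < 0.05.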

In data set [6] the test system is Rattus norvegicus. The data set can be described thus: Mean excretion of potassium in conscious rats at a dose of 1.0 mg/kg given orally. Also noted: dose 1 mg/kg, route oral. The settings on record: in vivo, po. In kind it is ADME, organism-based. The procedure, abridged: as §3
For data set [7], the system named is Rattus norvegicus. The data set can be described thus: Mean excretion of potassium in conscious rats at a dose of 3.0 mg/kg given orally. Also noted: dose 3 mg/kg, route oral. The conditions noted are these: in vivo, po. In kind it is ADME, organism-based. The procedure, abridged: as §3
In data set [8] the test system is Rattus norvegicus. Put plainly: Mean excretion of sodium in conscious rats at a dose of 3.0 mg/kg given orally. In kind it is ADME, organism-based. On the set-up: dose 3 mg/kg, route oral. The conditions noted are these: in vivo, po. The procedure, abridged:
as §2

The subject of data set [9] is Rattus norvegicus. Put plainly: Mean excretion of chloride in conscious rats at a dose of 10 mg/kg given orally. The class given is ADME, organism-based. Also noted: dose 10 mg/kg, route oral. The conditions noted are these: in vivo, po. The procedure, abridged:
as §3

Data set [10] deals with Rattus norvegicus. Put plainly: Mean excretion of chloride in conscious rats at a dose of 3.0 mg/kg given orally. In kind it is ADME, organism-based. Also noted: dose 3 mg/kg, route oral. The conditions noted are these: in vivo, po. The procedure, abridged: as §3
The subject of data set [11] is Rattus norvegicus. Put plainly: Mean excretion of potassium in conscious rats at a dose of 30 mg/kg given orally. In kind it is ADME, organism-based. On the set-up: dose 30 mg/kg, route oral. The conditions noted are these: in vivo, po. The procedure, abridged:
as §3

The nature of data set [12]: Diuretic activity at 40 mg/kg (screening dose 87.7 umol/kg) in […] in a two stage experiment; T/C1.2 = urine vol of treated rats / urine vol of control rats. The class given is functional. The procedure, abridged: as §1
For data set [13], the system named is Rattus norvegicus. The data set can be described thus: Mean excretion of sodium in conscious rats at a dose of 10 mg/kg given orally. The class given is ADME, organism-based. The settings on record: in vivo, po. Also noted: dose 10 mg/kg, route oral. The procedure, abridged: as §2
The subject of data set [14] is Rattus norvegicus. Put plainly: Mean excretion of potassium in conscious rats at a dose of 100 mg/kg given orally. The class given is ADME, organism-based. On the set-up: dose 100 mg/kg, route oral. The conditions noted are these: in vivo, po. The procedure, abridged: as §3
Data set [15] is filed under the species Rattus norvegicus. Put plainly: […]. In kind it is ADME, organism-based, Urine. On the set-up: dose 1 mg/kg, route oral. The conditions noted are these: in vivo, po, 1 mg/kg. The procedure, abridged: (§4)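 Dose-response test in male Sprague-Dawley rats of about 160 g, fasted 24 h, with water withheld 1½ h before and during the test. Each rat got a single gavage of 25 mL/kg 0.9% saline with 0.5% carboxymethylcellulose carrying the agent (0.3–100 mg/kg range). Rats were housed two per metabolism cage, and urine was collected for 5 h. Mean urine volume (mL) was compared with controls (P < 0.05).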

Data set [16] is filed under the species Rattus norvegicus. Put plainly: […]. In kind it is ADME, organism-based, Urine. On the set-up: dose 0.3 mg/kg, route oral. The settings on record: in vivo, po, 0.3 mg/kg. The procedure, abridged:
as §4

Data set [17] deals with Rattus norvegicus. Put plainly: Mean excretion of […] in conscious rats at a dose of 1.0 mg/kg given orally. The class given is ADME, organism-based. Also noted: dose 1 mg/kg, route oral. The settings on record: in vivo, po. The procedure, abridged: as §2
The test system of data set [18] is Rattus norvegicus. Put plainly: Mean excretion of sodium in conscious rats at a dose of 0.3 mg/kg given orally. Also noted: dose 0.3 mg/kg, route oral. The settings on record: in vivo, po. The class given is ADME, organism-based. The procedure, abridged:
as §2

In data set [19] the test system is Rattus norvegicus. The data set can be described thus: Mean excretion of potassium in conscious rats at a dose of 10 mg/kg given orally. The class given is ADME, organism-based. Also noted: dose 10 mg/kg, route oral. The conditions noted are these: in vivo, po. The procedure, abridged:
as §3

Data set [20] can be described thus: Diuretic activity at 40 mg/kg (screening dose-87.7 umol/kg) in […] in a one stage experiment; T/C = urine vol of treated rats / urine vol of control rats. The class given is functional. The procedure, abridged: as §1
For data set [21], the system named is Rattus norvegicus. The data set can be described thus: Mean excretion of Cl- in conscious rats at a dose of 0.3 mg/kg given orally. The class given is ADME, organism-based, Urine. On the set-up: dose 0.3 mg/kg, route oral. The conditions noted are these: in vivo, po. The procedure, abridged:
as §4

The species entered for data set [22] is Rattus norvegicus. The data set can be described thus: […]. On the set-up: dose 10 mg/kg, route oral. The conditions noted are these: in vivo, po, 10 mg/kg. In kind it is ADME, organism-based, Urine. The procedure, abridged: as §2
In data set [23] the test system is Rattus norvegicus. Put plainly: Mean excretion of chloride in conscious rats at a dose of 30 mg/kg given orally. The conditions noted are these: in vivo, po. On the set-up: dose 30 mg/kg, route oral. In kind it is ADME, organism-based. The procedure, abridged:
as §3

The test system of data set [24] is Rattus norvegicus. Put plainly: Mean excretion of potassium in conscious rats at a dose of 0.3 mg/kg given orally. The class given is ADME, organism-based. Also noted: dose 0.3 mg/kg, route oral. The conditions noted are these: in vivo, po. The procedure, abridged:
as §3

For data set [25], the system named is Rattus norvegicus. Put plainly: Mean excretion of chloride in conscious rats at a dose of 100 mg/kg given orally. In kind it is ADME, organism-based. On the set-up: dose 100 mg/kg, route oral. The settings on record: in vivo, po. The procedure, abridged:
as §3

The test system of data set [26] is Rattus norvegicus. Put plainly: Mean excretion of sodium in conscious rats at a dose of 30 mg/kg given orally. The class given is ADME, organism-based. Also noted: dose 30 mg/kg, route oral. The conditions noted are these: in vivo, po. The procedure, abridged:
as §2

For data set [27], the species on record is Rattus norvegicus. Put plainly: […]. Also noted: dose 30 mg/kg, route oral. The conditions noted are these: in vivo, po, 30 mg/kg. The class given is ADME, organism-based, Urine. The procedure, abridged:
as §2

The species named for data set [28] is Rattus norvegicus. The data set can be described thus: […]. In kind it is ADME, organism-based, Urine. On the set-up: dose 100 mg/kg, route oral. The settings on record: in vivo, po, 100 mg/kg. The procedure, abridged: as §2
The subject of data set [29] is Rattus norvegicus. Put plainly: Mean excretion of sodium in conscious rats at a dose of 100 mg/kg given orally. In kind it is ADME, organism-based. Also noted: dose 100 mg/kg, route oral. The conditions noted are these: in vivo, po. The procedure, abridged:
as §2

A short description of data set [30]: Diuretic activity at 40 mg/kg (screening dose-61.3 umol/kg) in […] in a one stage experiment; T/C = urine vol of treated rats / urine vol of control rats. In kind it is functional. The procedure, abridged: as §1

Take `CC(CN(C)C)c1nnc2n1-c1ccc(Cl)cc1C(c1ccccc1)=NC2` (stereo not given): the “T/C 1” value in data set [1] is 1.25.

Turning to `Clc1ccc2c(c1)C(c1ccccc1)=NCc1nnc(Cc3ccccc3)n1-2`, in data set [2], the “T/C 1” value is 0.96.

For `Clc1ccc2c(c1)C(c1ccccc1)=NCc1nnc(C(CN3CCOCC3)c3ccccc3)n1-2` (stereo not given), in [3], the “T/C 1” value came to 1.46.

On to `CC1N=C(c2ccccc2)c2cc(Cl)ccc2-n2c1nnc2C(CN(C)C)c1ccccc1` (stereo not given), for which the Mean urine volume in the data set filed under Rattus norvegicus [4] stood at 4.96 mL; in the data set filed under Rattus norvegicus [15], 4.39 mL; in the data set filed under Rattus norvegicus [16], 3.97 mL; in the data set listed under Rattus norvegicus [22], 7.53 mL; in the data set listed under Rattus norvegicus [27], 9.56 mL; in the data set filed under Rattus norvegicus [28] it was 10.66 mL. Moreover, the “Mean excretion of Cl-” value in the data set with Rattus norvegicus [5] was determined as 0.86 m equiv; in the data set with Rattus norvegicus [9], 1.33 m equiv; in the data set on Rattus norvegicus [10] it was 0.91 m equiv; in the data set with Rattus norvegicus [21], 0.82 m equiv; with Rattus norvegicus [23], 1.64 m equiv; with Rattus norvegicus [25], 1.9 m equiv. Moreover, the “Mean excretion of K+” value is recorded as 0.19 m equiv in the data set with Rattus norvegicus [6]; 0.24 m equiv in the data set on Rattus norvegicus [7]; 0.24 m equiv with Rattus norvegicus [11]; 0.21 m equiv in the data set with Rattus norvegicus [14]; 0.22 m equiv with Rattus norvegicus [19]; 0.24 m equiv in the data set with Rattus norvegicus [24]. Further, the “Mean excretion of Na+” value is listed as 0.86 m equiv with Rattus norvegicus [8]; 1.33 m equiv in the data set on Rattus norvegicus [13]; 0.82 m equiv with Rattus norvegicus [17]; 0.74 m equiv with Rattus norvegicus [18]; 1.65 m equiv in the data set on Rattus norvegicus [26]; 2.04 m equiv in the data set on Rattus norvegicus [29]. In addition, the “T/C 1.2” value in [12] stood at 7.05. For the same compound, the “T/C 1” value in data set [20] is 3.05.

Regarding `CN1CCN(CC(c2ccccc2)c2nnc3n2-c2ccc(Cl)cc2C(c2ccccc2)=NC3)CC1.I` (stereo not given), the “T/C 1” value in data set [30] is given as 1.02.
